This is an account of results in ChEMBL document CHEMBL1139053, “Quantitative structure-activity relationship (QSAR) of indoloacetamides as inhibitors of human isoprenylcysteine carboxyl methyltransferase” (Bioorg Med Chem Lett, 2007).

Molecules are shown by their SMILES.

As usually defined, the IC50 is the midpoint of a concentration-inhibition curve. A low value points to higher potency.

For the experiment, the target named is Protein-S-isoprenylcysteine O-methyltransferase (Homo sapiens, UniProt O60725). The experiment in a line: Inhibition of ICMT expressed in Sf9 cells. An outline of the steps: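 Sf9 membranes carrying ICMT added to start reactions with biotin-S-farnesyl L-cysteine and [3H]AdoMet in 100 mM Hepes pH 7.4, 5 mM MgCl2; 37 °C, 20 min; stopped with 10% Tween 20. [3H]methyl on substrate captured on streptavidin beads overnight at 4 °C, washed in phosphate-buffered NaCl, scintillation counted.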
Protein-S-isoprenylcysteine O-methyltransferase, sequence (O60725 whole entry): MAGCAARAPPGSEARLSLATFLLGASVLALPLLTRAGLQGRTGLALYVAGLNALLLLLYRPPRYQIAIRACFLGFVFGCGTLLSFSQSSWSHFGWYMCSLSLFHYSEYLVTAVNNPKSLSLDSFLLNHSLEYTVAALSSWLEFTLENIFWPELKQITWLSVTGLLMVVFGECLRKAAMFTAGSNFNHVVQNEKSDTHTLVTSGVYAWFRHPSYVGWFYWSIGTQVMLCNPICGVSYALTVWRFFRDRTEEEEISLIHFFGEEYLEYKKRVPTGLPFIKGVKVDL
For `CCCCCCn1cc(CC(N)=O)c2cc(-c3ccccc3OC)ccc21`, half-maximal inhibition (IC50) required 8.13 µM.

In turn, `CCCCCCn1cc(CC(N)=O)c2cc(-c3cccc(OCC)c3)ccc21` showed an IC50 of 6.61 µM. The IC50 values of the last two compounds are within 1.5-fold of each other.

Regarding `CCCCCCCCn1cc(CC(N)=O)c2cc(-c3cccc(OCC)c3)ccc21`, the IC50 was 2.19 µM.

`CCOc1cccc(-c2ccc3c(c2)c(CC(N)=O)cn3Cc2ccc(C(C)(C)C)cc2)c1`: the IC50 was 12.6 µM. This IC50 lies about 5.8-fold higher than the previous one.

In turn, `Cc1cccc(-c2ccc3c(c2)c(CC(N)=O)cn3CC2CC2)c1` gave a 50% inhibitory concentration (IC50) of 9.12 µM.

With `COc1ccccc1-c1ccc2c(c1)c(CC(N)=O)cn2Cc1cccc(C(F)(F)F)c1`, the IC50 is 6.17 µM.

`COc1ccccc1-c1ccc2c(c1)c(CC(N)=O)cn2CCCOc1ccccc1`: the IC50 is 100 µM. Against the preceding compound, the IC50 is about 16-fold higher.

As to `COc1ccccc1-c1ccc2[nH]cc(CC(N)=O)c2c1`, the IC50 is 100 µM.

In turn, `CCCCCCn1cc(CC(N)=O)c2cc(-c3ccc(C)cc3)ccc21` showed a concentration for half-maximal inhibition (IC50) of 7.41 µM.

`Cc1ccc(-c2ccc3c(c2)c(CC(N)=O)cn3Cc2cccc(C(F)(F)F)c2)cc1`: the IC50 is 6.46 µM.

`CCOc1cccc(-c2ccc3c(c2)c(CC(N)=O)cn3Cc2ccc3ccccc3c2)c1` gave an IC50 of 8.32 µM.

`CCOc1cccc(-c2ccc3[nH]cc(CC(N)=O)c3c2)c1` gave an IC50 of 100 µM.

For `CCCCCCCCn1cc(CC(N)=O)c2cc(-c3ccc(F)c(Cl)c3)ccc21`, the IC50 is 7.08 µM.

`CC(C)(C)c1ccc(Cn2cc(CC(N)=O)c3cc(-c4ccc(F)c(Cl)c4)ccc32)cc1`: the IC50 was 7.59 µM. The IC50 values of the last two compounds are within 1.5-fold of each other.

In turn, `NC(=O)Cc1cn(Cc2cccc(C(F)(F)F)c2)c2ccc(-c3ccc(F)c(Cl)c3)cc12` showed an IC50 of 6.17 µM.

In the case of `CCCCCCn1cc(CC(N)=O)c2cc(-c3ccc(Oc4ccccc4)cc3)ccc21`, the IC50 was 100 µM.

As for `NC(=O)Cc1c[nH]c2ccc(-c3ccc(F)c(Cl)c3)cc12`, the IC50 was 100 µM.

`CC(C)Cn1cc(CC(N)=O)c2cc(-c3cc(C(F)(F)F)cc(C(F)(F)F)c3)ccc21` gave an IC50 of 25.7 µM.

Compound `CCCCCCCCn1cc(CC(N)=O)c2cc(-c3cc(C(F)(F)F)cc(C(F)(F)F)c3)ccc21` gave an IC50 of 37.2 µM. The IC50 values of the last two compounds are within 1.5-fold of each other.

Compound `NC(=O)Cc1cn(Cc2cccc(C(F)(F)F)c2)c2ccc(-c3ccc(Oc4ccccc4)cc3)cc12` gave an IC50 of 100 µM.

As for `NC(=O)Cc1cn(Cc2ccc3ccccc3c2)c2ccc(-c3ccc(Oc4ccccc4)cc3)cc12`, half-maximal inhibition (IC50) required 100 µM.

The compound `CC(C)Cn1cc(CC(N)=O)c2cc(-c3ccc(F)c(Cl)c3)ccc21` showed an IC50 of 9.12 µM.

Regarding `NC(=O)Cc1cn(CC2CC2)c2ccc(-c3ccc(F)c(Cl)c3)cc12`, the IC50 is 5.75 µM.

`CCCCCCn1cc(CC(N)=O)c2cc(-c3ccc(F)c(Cl)c3)ccc21` gave an IC50 of 9.33 µM.

Take `CC(C)(C)c1ccc(Cn2cc(CC(N)=O)c3cc(-c4cc(C(F)(F)F)cc(C(F)(F)F)c4)ccc32)cc1`: the IC50 is 29.5 µM.

In turn, `NC(=O)Cc1cn(Cc2cccc(C(F)(F)F)c2)c2ccc(-c3cc(C(F)(F)F)cc(C(F)(F)F)c3)cc12` showed an IC50 of 100 µM.

Compound `NC(=O)Cc1cn(Cc2ccc3ccccc3c2)c2ccc(-c3cc(C(F)(F)F)cc(C(F)(F)F)c3)cc12` gave an IC50 of 100 µM.

Compound `NC(=O)Cc1c[nH]c2ccc(-c3cc(C(F)(F)F)cc(C(F)(F)F)c3)cc12` showed an IC50 of 100 µM.

As for `Cc1cccc(-c2ccc3c(c2)c(CC(N)=O)cn3Cc2ccccc2)c1`, the IC50 is 6.46 µM.

As to `Cc1cccc(-c2ccc3c(c2)c(CC(N)=O)cn3Cc2cccc(C(F)(F)F)c2)c1`, the midpoint of inhibition, the IC50, lay at 7.94 µM.

The compound `Cc1cccc(-c2ccc3c(c2)c(CC(N)=O)cn3CCCOc2ccccc2)c1` showed an IC50 of 100 µM.

For `CC(C)Cn1cc(CC(N)=O)c2cc(-c3cccc(F)c3)ccc21`, it took 3.72 µM to reach half-maximal inhibition (IC50).

As for `NC(=O)Cc1cn(Cc2ccccc2)c2ccc(-c3cccc(F)c3)cc12`, the midpoint of inhibition, the IC50, lay at 10.7 µM. Compared with the last compound, the IC50 is about 2.9-fold higher.

Consider `CC(C)(C)c1ccc(Cn2cc(CC(N)=O)c3cc(-c4cccc(F)c4)ccc32)cc1`, for which the IC50 is 5.01 µM.

On to `NC(=O)Cc1cn(Cc2cccc(C(F)(F)F)c2)c2ccc(-c3cccc(F)c3)cc12`, for which the midpoint of inhibition, the IC50, lay at 5.75 µM.

For `Cc1ccc(-c2ccc3c(c2)c(CC(N)=O)cn3Cc2ccc3ccccc3c2)cc1`, inhibition was half-maximal at 19.5 µM (IC50).

Consider `NC(=O)Cc1cn(CCCOc2ccccc2)c2ccc(-c3cccc(F)c3)cc12`, for which half-maximal inhibition (IC50) required 100 µM. This IC50 is about 5.1-fold higher than that of the compound before.

Take `NC(=O)Cc1c[nH]c2ccc(-c3cccc(F)c3)cc12`: the IC50 was 39.8 µM.

`Cc1ccc(-c2ccc3[nH]cc(CC(N)=O)c3c2)cc1`: half-maximal inhibition (IC50) required 100 µM. Compared with the last compound, the IC50 is about 2.5-fold higher.

In turn, `COc1ccccc1-c1ccc2c(c1)c(CC(N)=O)cn2CC(C)C` gave a half-maximal inhibitory concentration (IC50) of 21.9 µM.

For `COc1ccccc1-c1ccc2c(c1)c(CC(N)=O)cn2Cc1ccccc1`, the IC50 was 13.2 µM.

The compound `CCCCCCCCn1cc(CC(N)=O)c2cc(-c3ccccc3OC)ccc21` gave an IC50 of 6.03 µM. This IC50 lies about 2.2-fold lower than the previous one.

For the compound `CCCCCCn1cc(CC(N)=O)c2cc(-c3cccc(C)c3)ccc21`, the IC50 was 7.41 µM.

On to `CCCCCCCCn1cc(CC(N)=O)c2cc(-c3ccc(C)cc3)ccc21`, for which half-maximal inhibition (IC50) was put at 10.7 µM.

Take `NC(=O)Cc1cn(Cc2ccccc2)c2ccc(-c3ccc(F)c(Cl)c3)cc12`: half-maximal inhibition (IC50) was put at 10.5 µM.

Take `NC(=O)Cc1cn(CC2CC2)c2ccc(-c3cc(C(F)(F)F)cc(C(F)(F)F)c3)cc12`: the IC50 is 100 µM.

Compound `CCCCCCn1cc(CC(N)=O)c2cc(-c3cccc(F)c3)ccc21` had an IC50 of 12.9 µM.

`COc1ccccc1-c1ccc2c(c1)c(CC(N)=O)cn2CC1CC1` gave an IC50 of 16.2 µM.

As to `CCCCCCCCn1cc(CC(N)=O)c2cc(-c3cccc(F)c3)ccc21`, the IC50 is 2.4 µM. Compared with the last compound, the IC50 is about 6.8-fold lower.

On to `CCOc1cccc(-c2ccc3c(c2)c(CC(N)=O)cn3CC(C)C)c1`, for which inhibition was half-maximal at 6.17 µM (IC50).

On to `CCOc1cccc(-c2ccc3c(c2)c(CC(N)=O)cn3CC2CC2)c1`, for which the concentration for half-maximal inhibition (IC50) is 6.46 µM.

`Cc1cccc(-c2ccc3c(c2)c(CC(N)=O)cn3CC(C)C)c1` showed an IC50 of 15.8 µM.

`NC(=O)Cc1cn(CCCOc2ccccc2)c2ccc(-c3cc(C(F)(F)F)cc(C(F)(F)F)c3)cc12` had an IC50 of 100 µM.

Turning to `CCOc1cccc(-c2ccc3c(c2)c(CC(N)=O)cn3Cc2cccc(C(F)(F)F)c2)c1`, the IC50 is 4.9 µM.

Compound `NC(=O)Cc1cn(CC2CC2)c2ccc(-c3ccc(Oc4ccccc4)cc3)cc12` showed an IC50 of 100 µM.

In turn, `NC(=O)Cc1cn(CCCOc2ccccc2)c2ccc(-c3ccc(Oc4ccccc4)cc3)cc12` gave an IC50 of 100 µM.

The compound `Cc1cccc(-c2ccc3[nH]cc(CC(N)=O)c3c2)c1` had an IC50 of 100 µM.

`Cc1cccc(-c2ccc3c(c2)c(CC(N)=O)cn3Cc2ccc3ccccc3c2)c1` showed an IC50 of 17.4 µM.

In the case of `NC(=O)Cc1cn(CC2CC2)c2ccc(-c3cccc(F)c3)cc12`, the midpoint of inhibition, the IC50, lay at 14.8 µM.

The compound `Cc1ccc(-c2ccc3c(c2)c(CC(N)=O)cn3CC(C)C)cc1` gave an IC50 of 9.77 µM.
